From ChEMBL document CHEMBL3779876, “Synthesis and biological evaluation of novel 2,3-dihydrochromeno[3,4-d]imidazol-4(1H)-one derivatives as potent anticancer cell proliferation and migration agents” (Eur J Med Chem, 2016)
Calls of active or inactive are those of the source. The rule behind the calls is not given here.

Legend:
SW-620 [1] = test: Induction of apoptosis in human SW620 cells assessed as late apoptotic cells at 1.25 uM after 24 hrs by Annexin V-FITC/propidium iodide staining based flow cytometry (reference value: 1.02%); type: functional
SW-620 [2] = test: Induction of apoptosis in human SW620 cells assessed as early apoptotic cells at 5 uM after 24 hrs by Annexin V-FITC/propidium iodide staining based flow cytometry (reference value: 2.81%); type: functional
[3] = Cell cycle arrest in human SW620 cells assessed as accumulation at S phase at 2.5 uM after 24 hrs by propidium iodide staining based flow cytometry (reference value: 38.65%); type: functional; conditions: SW-620
[4] = Cell cycle arrest in human SW620 cells assessed as accumulation at G0/G1 phase after 24 hrs by propidium iodide staining based flow cytometry; type: functional; conditions: SW-620
SW-620 [5] = test: Induction of apoptosis in human SW620 cells assessed as early apoptotic cells at 0.625 uM after 24 hrs by Annexin V-FITC/propidium iodide staining based flow cytometry (reference value: 2.81%); type: functional
[6] = Growth inhibition of human U87MG cells assessed as cell viability after 72 hrs by MTT assay; type: functional, cell-based, U-87MG ATCC; conditions: U-87 MG
How it was run: (§1)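 Cells were grown in DMEM or RPMI with 10% FBS and 1% penicillin/streptomycin at 37 °C, 5% CO2. They were seeded at 2000–3000 cells, rested 24 h, then exposed to a range of concentrations for 72 h. MTT (5 mg/mL stock) was added for 2–4 h at 37 °C and formazan dissolved in DMSO. A570 was read and IC50 calculated; triplicate wells, three separate experiments.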

[7] = Cell cycle arrest in human SW620 cells assessed as accumulation at G2/M phase at 1.25 uM after 24 hrs by propidium iodide staining based flow cytometry (reference value: 22.88%); type: functional; conditions: SW-620
SW-620 [8] = test: Induction of apoptosis in human SW620 cells assessed as late apoptotic cells at 0.3125 uM after 24 hrs by Annexin V-FITC/propidium iodide staining based flow cytometry (reference value: 1.02%); type: functional
SW-620 [9] = test: Induction of apoptosis in human SW620 cells assessed as late apoptotic cells at 5 uM after 24 hrs by Annexin V-FITC/propidium iodide staining based flow cytometry (reference value: 1.02%); type: functional
[10] = Growth inhibition of human LO2 cells assessed as cell viability after 72 hrs by MTT assay; type: cell-based; conditions: L02, 72 h; how it was run: as §1
MCF7 [11] = test: Inhibition of cell migration in human MCF7 cells at 5 uM after 24 hrs by wound healing assay; type: functional, cell-based
How it was run: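 MCF-7 monolayers at 80–90% confluence were scratched with a sterile pipette tip. Fresh medium with 10% FBS and compound was added. Wounds were photographed at 0, 12 and 24 h at 37 °C.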

[12] = Cell cycle arrest in human SW620 cells assessed as accumulation at G2/M phase at 0.625 uM after 24 hrs by propidium iodide staining based flow cytometry (reference value: 22.88%); type: functional; conditions: SW-620
[13] = Cell cycle arrest in human SW620 cells assessed as accumulation at G0/G1 phase at 1.25 uM after 24 hrs by propidium iodide staining based flow cytometry (reference value: 38.47%); type: functional; conditions: SW-620
Mus musculus = test: Toxicity in Balb/c athymic nude mouse xenografted with human HCT116 cells assessed as body weight loss at 40 to 80 mg/kg, ip once in 2 days for 24 days measured every 2 days during compound treatment; type: organism-based, HCT-116; conditions: in vivo
How it was run: (§2)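 Female BALB/c athymic nude mice, 7 weeks old, received 1×10^7 HCT116 cells s.c. in the right flank. After one week, at about 100 mm³ mean tumour volume, mice were randomised to three groups of 8. Groups got vehicle, 40 or 80 mg/kg i.p. once every two days for 24 days. Tumour size and body weight were measured every two days. Volume = L×W²×0.5; inhibition was taken from mean volume change versus vehicle.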

[14] = Cell cycle arrest in human SW620 cells assessed as accumulation at G2/M phase at 2.5 uM after 24 hrs by propidium iodide staining based flow cytometry (reference value: 22.88%); type: functional; conditions: SW-620
[15] = Growth inhibition of human PC3 cells assessed as cell viability after 72 hrs by MTT assay; type: functional, cell-based; conditions: PC-3, 72 h; how it was run: as §1
[16] = Cell cycle arrest in human SW620 cells assessed as accumulation at S phase at 0.3125 uM after 24 hrs by propidium iodide staining based flow cytometry (reference value: 38.65%); type: functional; conditions: SW-620
[17] = Antitumor activity against human HCT116 cells xenografted in Balb/c athymic nude mouse assessed as tumor growth inhibition at 80 mg/kg, ip once in 2 days for 24 days measured every 2 days during compound treatment relative to control; type: functional; conditions: HCT-116, ip, read-out: TGI; how it was run: as §2
CT26 = test: Growth inhibition of mouse CT26 cells assessed as cell viability after 72 hrs by MTT assay; type: functional, cell-based; conditions: CT26, 72 h; how it was run: as §1
SW-620 [18] = test: Induction of apoptosis in human SW620 cells assessed as early apoptotic cells at 2.5 uM after 24 hrs by Annexin V-FITC/propidium iodide staining based flow cytometry (reference value: 2.81%); type: functional
[19] = Cell cycle arrest in human SW620 cells assessed as accumulation at S phase at 0.625 uM after 24 hrs by propidium iodide staining based flow cytometry (reference value: 38.65%); type: functional; conditions: SW-620
SW-620 [20] = test: Induction of apoptosis in human SW620 cells assessed as late apoptotic cells at 2.5 uM after 24 hrs by Annexin V-FITC/propidium iodide staining based flow cytometry (reference value: 1.02%); type: functional
[21] = Cell cycle arrest in human SW620 cells assessed as accumulation at G0/G1 phase at 0.625 uM after 24 hrs by propidium iodide staining based flow cytometry (reference value: 38.47%); type: functional; conditions: SW-620
[22] = Growth inhibition of human HCT116 cells assessed as cell viability after 72 hrs by MTT assay; type: functional, cell-based; conditions: HCT-116, 72 h; how it was run: as §1
[23] = Growth inhibition of human SW620 cells assessed as cell viability after 72 hrs by MTT assay; type: functional, cell-based; conditions: SW-620, 72 h; how it was run: as §1
HCT-116 [24] = test: Inhibition of colony formation in human HCT116 cells at 0.3125 to 2.5 uM after 20 days by crystal violet staining based microscopic analysis; type: functional, cell-based
How it was run: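 HCT116 cells were plated at 500 per well, left overnight at 37 °C, then treated with fresh compound-containing medium. Colonies were washed with cold PBS, fixed in 4% paraformaldehyde and stained with 0.5% crystal violet for 15 min. Colonies over 50 cells were counted by microscope and expressed as % of control; three independent experiments.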

[25] = Cell cycle arrest in human SW620 cells assessed as accumulation at G0/G1 phase at 2.5 uM after 24 hrs by propidium iodide staining based flow cytometry (reference value: 38.47%); type: functional; conditions: SW-620
[26] = Cell cycle arrest in human SW620 cells assessed as accumulation at G2/M phase at 5 uM after 24 hrs by propidium iodide staining based flow cytometry (reference value: 22.88%); type: functional; conditions: SW-620
SW-620 [27] = test: Induction of apoptosis in human SW620 cells assessed as late apoptotic cells at 0.625 uM after 24 hrs by Annexin V-FITC/propidium iodide staining based flow cytometry (reference value: 1.02%); type: functional
SW-620 [28] = test: Induction of apoptosis in human SW620 cells after 24 hrs by Annexin V-FITC/propidium iodide staining based flow cytometry; type: functional, cell-based
A549 = test: Growth inhibition of human A549 cells assessed as cell viability after 72 hrs by MTT assay; type: functional, cell-based; conditions: A549, 72 h; how it was run: as §1
SW-620 [29] = test: Induction of apoptosis in human SW620 cells assessed as early apoptotic cells at 0.3125 uM after 24 hrs by Annexin V-FITC/propidium iodide staining based flow cytometry (reference value: 2.81%); type: functional
[30] = Cell cycle arrest in human SW620 cells assessed as accumulation at G0/G1 phase at 5 uM after 24 hrs by propidium iodide staining based flow cytometry (reference value: 38.47%); type: functional; conditions: SW-620
SW-620 [31] = test: Induction of apoptosis in human SW620 cells assessed as early apoptotic cells at 1.25 uM after 24 hrs by Annexin V-FITC/propidium iodide staining based flow cytometry (reference value: 2.81%); type: functional
[32] = Cell cycle arrest in human SW620 cells assessed as accumulation at S phase at 1.25 uM after 24 hrs by propidium iodide staining based flow cytometry (reference value: 38.65%); type: functional; conditions: SW-620
[33] = Cell cycle arrest in human SW620 cells assessed as accumulation at G0/G1 phase at 0.3125 uM after 24 hrs by propidium iodide staining based flow cytometry (reference value: 38.47%); type: functional; conditions: SW-620
MCF7 [34] = test: Growth inhibition of human MCF7 cells assessed as cell viability after 72 hrs by MTT assay; type: functional, cell-based; conditions: MCF7, 72 h; how it was run: as §1
HCT-116 [35] = test: Antitumor activity against human HCT116 cells xenografted in ip dosed Balb/c athymic nude mouse assessed as tumor growth inhibition administered once in 2 days for 24 days measured every 2 days during compound treatment; type: functional, organism-based; how it was run: as §2
[36] = Cell cycle arrest in human SW620 cells assessed as accumulation at G2/M phase at 0.3125 uM after 24 hrs by propidium iodide staining based flow cytometry (reference value: 22.88%); type: functional; conditions: SW-620
[37] = Cell cycle arrest in human SW620 cells assessed as accumulation at S phase at 5 uM after 24 hrs by propidium iodide staining based flow cytometry (reference value: 38.65%); type: functional; conditions: SW-620

CN1c2c(c3cc(-c4cnc5ccccc5c4)ccc3oc2=O)N(c2ccc(C(C)(C)C#N)cc2)C1(C)OC(C)(C)C (stereo not given)
Activity (SW-620 [1]): 8.43% | Activity (SW-620 [2]): 31.33% | Activity [3]: 37.2% | Activity [4]: Dose-dependent effect | Activity (SW-620 [5]): 8.59% | IC50 [6]: > 31 µM | Activity [7]: 20.5% | Activity (SW-620 [8]): 8.96% | Activity (SW-620 [9]): 11.57% | IC50 [10]: 37 µM | inhibition (MCF7 [11]): Active | Activity [12]: 22.8% | Activity [13]: 43% | Activity (Mus musculus): Non-toxic | Activity [14]: 15.3% | IC50 [15]: 18 µM | Activity [16]: 35.2% | inhibition in vivo at 80 mg/kg [17]: 53% | IC50 (CT26): 3.5 µM | Activity (SW-620 [18]): 16.78% | Activity [19]: 36.9% | Activity (SW-620 [20]): 9.44% | Activity [21]: 40.3% | IC50 [22]: 1.4 µM | IC50 [23]: 3.55 µM | inhibition (HCT-116 [24]): Active | Activity [25]: 47.5% | Activity [26]: 9.68% | Activity (SW-620 [27]): 9.09% | Activity (SW-620 [28]): Dose-dependent effect | IC50 (A549): 9.5 µM | Activity (SW-620 [29]): 6.75% | Activity [30]: 60% | Activity (SW-620 [31]): 16.76% | Activity [32]: 36.6% | Activity [33]: 38.8% | IC50 (MCF7 [34]): 1.7 µM | TGI (HCT-116 [35]): Dose-dependent effect | Activity [36]: 26% | Activity [37]: 30.3%
